Measurements reported in ChEMBL document CHEMBL1157623, “Benzyl 1,2,3,5,11,11a-hexahydro-3,3-dimethyl-1-oxo-6H-imidazo[3',4':1,2]pyridin[3,4-b]indole-2-substituted acetates: One-pot-preparation, anti-tumor activity, docking toward DNA and 3D QSAR analysis” (Bioorg Med Chem, 2010).
pIC50: −log10 of the molar value.

Experiments:
Mus musculus [1] = experiment: Toxicity in ICR mouse xenografted with mouse S180 cells assessed as spleen weight at 1 mg/kg, ip administered 24 hrs after tumor implantation daily for 7 consecutive days measured after 24 hrs of last dose (Rvb=0.22 +/- 0.04 g); assay type: organism-based, CCRF S-180; design: dose 1 mg/kg, route intraperitoneal; conditions: in vivo
Mus musculus [2] = experiment: Toxicity in ICR mouse xenografted with mouse S180 cells assessed as heart weight at 1 mg/kg, ip administered 24 hrs after tumor implantation daily for 7 consecutive days measured after 24 hrs of last dose (Rvb=0.17 +/- 0.01 g); assay type: organism-based, CCRF S-180; design: dose 1 mg/kg, route intraperitoneal; conditions: in vivo
CCRF S-180 [3] = experiment: Antitumor activity against mouse S180 cells xenografted in ICR mouse assessed as tumor weight at 1 mg/kg, ip administered 24 hrs after tumor implantation daily for 7 consecutive days measured after 24 hrs of last dose (Rvb=1.602 +/- 0.391 g); assay type: functional; conditions: route intraperitoneal
[4] = Antiproliferative activity against human KBVIN cells after 3 days by sulforhodamine B assay; assay type: functional, cell-based; conditions: 72 h
Method in brief: (§1)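 Freshly trypsinized cells seeded at 5000 per well; compounds added from DMSO-diluted stock at 60, 6, 0.6, 0.06 and 0.006 µM. After 3 days, attached cells were fixed with cold 10% trichloroacetic acid, stained with 0.4% sulforhodamine B, the bound dye solubilized, and absorbance read at 562 nm. IC50 is the concentration reducing cell growth by 50%, averaged from at least three independent determinations.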

Mus musculus [5] = experiment: Toxicity in ICR mouse assessed as change in liver weight at 10 to 500 mg/kg, ip measured on day 7 post dose by necroscopy; assay type: organism-based; design: dose 10-500 mg/kg, route intraperitoneal; conditions: in vivo
Mus musculus [6] = experiment: Toxicity in ICR mouse xenografted with mouse S180 cells assessed as kidney weight at 1 mg/kg, ip administered 24 hrs after tumor implantation daily for 7 consecutive days measured after 24 hrs of last dose (Rvb=0.23 +/- 0.02 g); assay type: organism-based, CCRF S-180; design: dose 1 mg/kg, route intraperitoneal; conditions: in vivo
Mus musculus [7] = experiment: Neurotoxicity in ICR mouse assessed as occurrence of neurotoxic behavior at 10 to 500 mg/kg, ip measured up to 7 days post dose; assay type: toxicity, organism-based; design: dose 10-500 mg/kg, route intraperitoneal; conditions: in vivo, 168 h
Method in brief: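 Healthy ICR mice, 10–12 weeks old, 12 per group (six male, six female), fasted overnight with water available. Single ip injection of 10, 100 or 500 mg/kg in 0.2 mL 0.9% saline. Monitored continuously up to 7 days for abnormal behavior (tremor, twitch, jumping, tetanus, supination) or death. Sacrificed on day 7; heart, liver and kidneys checked macroscopically.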

MCF7 = experiment: Antiproliferative activity against human MCF7 cells after 3 days by sulforhodamine B assay; assay type: functional, cell-based; conditions: MCF7, 72 h; method in brief: as §1
[8] = Lipophilicity, log K at 10 uM after 40 mins by HPLC analysis; assay type: physicochemical
Method in brief: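 Sample at 10^-5 M analysed by reversed-phase C18 HPLC, eluted with CH3OH/H2O 0.7/0.3 at 1 mL/min for 40 min, UV detection at 254.8 nm. Retention time tR recorded; acetone peak taken as t0 (1.591 min). Log K = Log[(tR − t0)/t0].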

Mus musculus [9] = experiment: Toxicity in ICR mouse assessed as change in kidney weight at 10 to 500 mg/kg, ip measured on day 7 post dose by necroscopy; assay type: organism-based; design: dose 10-500 mg/kg, route intraperitoneal; conditions: in vivo
Mus musculus [10] = experiment: Toxicity in ICR mouse xenografted with mouse S180 cells assessed as femur weight at 1 mg/kg, ip administered 24 hrs after tumor implantation daily for 7 consecutive days measured after 24 hrs of last dose (Rvb=0.056 +/- 0.006 g); assay type: organism-based, CCRF S-180; design: dose 1 mg/kg, route intraperitoneal; conditions: in vivo
Mus musculus [11] = experiment: Toxicity in ICR mouse xenografted with mouse S180 cells assessed as body weight at 1 mg/kg, ip administered 24 hrs after tumor implantation daily for 7 consecutive days measured after 24 hrs of last dose (Rvb=33.3 +/- 2.32 g); assay type: organism-based, CCRF S-180; design: dose 1 mg/kg, route intraperitoneal; conditions: in vivo
Mus musculus [12] = experiment: Toxicity in ICR mouse xenografted with mouse S180 cells assessed as liver weight at 1 mg/kg, ip administered 24 hrs after tumor implantation daily for 7 consecutive days measured after 24 hrs of last dose (Rvb=2.36 +/- 0.20 g); assay type: organism-based, CCRF S-180; design: dose 1 mg/kg, route intraperitoneal; conditions: in vivo
Mus musculus [13] = experiment: Toxicity in ICR mouse xenografted with mouse S180 cells assessed as brain weight at 1 mg/kg, ip administered 24 hrs after tumor implantation daily for 7 consecutive days measured after 24 hrs of last dose (Rvb=0.31 +/- 0.01 g); assay type: organism-based, CCRF S-180; design: dose 1 mg/kg, route intraperitoneal; conditions: in vivo
Mus musculus [14] = experiment: Toxicity in ICR mouse assessed as change in heart weight at 10 to 500 mg/kg, ip measured on day 7 post dose by necroscopy; assay type: organism-based; design: dose 10-500 mg/kg, route intraperitoneal; conditions: in vivo
Mus musculus [15] = experiment: Toxicity in ICR mouse assessed as mortality up to 500 mg/kg, ip measured after 7 days post dose; assay type: organism-based; design: dose 500 mg/kg, route intraperitoneal; conditions: in vivo, 168 h
Method in brief: (§2)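 ICR mice, 10–12 weeks old, of both sexes (six males and six females, 12 per group), housed at 21 °C and fasted overnight with water available. They received a single ip injection of 10, 100 or 500 mg/kg in 0.2 mL 0.9% saline. Mice were watched continuously for 7 days for neurotoxic behaviour or death, then killed on day 7 and checked macroscopically (heart, liver, kidneys). LD50 was estimated graphically.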

A549 = experiment: Antiproliferative activity against human A549 cells after 3 days by sulforhodamine B assay; assay type: functional, cell-based; conditions: A549, 72 h; method in brief: as §1
[16] = Toxicity in ip dosed ICR mouse measured after 7 days post dose; assay type: organism-based; conditions: in vivo; method in brief: as §2
KB = experiment: Antiproliferative activity against human KB cells after 3 days by sulforhodamine B assay; assay type: functional, cell-based; conditions: 72 h; method in brief: as §1
PC-3 = experiment: Antiproliferative activity against human PC3 cells after 3 days by sulforhodamine B assay; assay type: functional, cell-based; conditions: PC-3, 72 h; method in brief: as §1
CCRF S-180 [17] = experiment: Antitumor activity against mouse S180 cells xenografted in ICR mouse assessed as tumor weight at 0.1 mg/kg, ip administered 24 hrs after tumor implantation daily for 7 consecutive days measured after 24 hrs of last dose (Rvb=1.602 +/- 0.391 g); assay type: functional; conditions: route intraperitoneal
CCRF S-180 [18] = experiment: Antitumor activity against mouse S180 cells xenografted in ip dosed ICR mouse assessed as decrease in tumor weight administered 24 hrs after tumor implantation daily for 7 consecutive days measured after 24 hrs of last dose; assay type: functional, organism-based
CCRF S-180 [19] = experiment: Antitumor activity against mouse S180 cells xenografted in ICR mouse assessed as tumor weight at 0.01 mg/kg, ip administered 24 hrs after tumor implantation daily for 7 consecutive days measured after 24 hrs of last dose (Rvb=1.602 +/- 0.391 g); assay type: functional; conditions: route intraperitoneal

| Compound | Activity (CCRF S-180 [3]) | pIC50 [4] | pIC50 (MCF7) | log K [8] | pIC50 (A549) | pIC50 (KB) | pIC50 (PC-3) | other results |
| --- | --- | --- | --- | --- | --- | --- | --- | --- |
| CC1(C)N(CC(=O)OCc2ccccc2)C(=O)[C@@H]2Cc3c([nH]c4ccccc34)CN21 | 0.916 g | 4.91 | 4.98 | 0.32 | 5.10 | 4.65 | 5.00 | Activity (Mus musculus [1]): 0.24 g; Activity (Mus musculus [2]): 0.16 g; Activity (Mus musculus [5]): Non-toxic; Activity (Mus musculus [6]): 0.22 g; Activity (Mus musculus [7]): Non-toxic; Activity (Mus musculus [9]): Non-toxic; Activity (Mus musculus [10]): 0.055 g; Activity (Mus musculus [11]): 33.75 g; Activity (Mus musculus [12]): 2.25 g; Activity (Mus musculus [13]): 0.3 g; Activity (Mus musculus [14]): Non-toxic; Activity (Mus musculus [15]): Non-toxic; LD50 at 168 h [16]: > 500 mg/kg |
| C[C@@H](C(=O)OCc1ccccc1)N1C(=O)[C@@H]2Cc3c([nH]c4ccccc34)CN2C1(C)C | 1.418 g | 4.25 | 4.24 | 0.44 | 4.23 | 4.22 | 4.32 |  |
| COc1cccc2c1C(=O)c1c(O)c3c(c(O)c1C2=O)C[C@@](O)(C(=O)CO)C[C@@H]3O[C@H]1C[C@H](N)[C@H](O)[C@H](C)O1 [DOXORUBICIN] | 0.817 g |  |  |  |  |  |  | Activity (Mus musculus [1]): 0.11 g; Activity (Mus musculus [2]): 0.15 g; Activity (Mus musculus [6]): 0.19 g; Activity (Mus musculus [10]): 0.046 g; Activity (Mus musculus [11]): 27.28 g; Activity (Mus musculus [12]): 2 g; Activity (Mus musculus [13]): 0.32 g |
| CC1(C)N2Cc3[nH]c4ccccc4c3C[C@H]2C(=O)N1[C@@H](CC(=O)OCc1ccccc1)C(=O)OCc1ccccc1 | 0.746 g | 4.41 | 5.15 | 0.96 | 6.82 | 4.44 | 7.40 | Activity (Mus musculus [1]): 0.24 g; Activity (Mus musculus [2]): 0.17 g; Activity (CCRF S-180 [17]): 1.013 g; Activity (CCRF S-180 [18]): Dose-dependent effect; Activity (CCRF S-180 [19]): 1.305 g; Activity (Mus musculus [5]): Non-toxic; Activity (Mus musculus [6]): 0.23 g; Activity (Mus musculus [7]): Non-toxic; Activity (Mus musculus [9]): Non-toxic; Activity (Mus musculus [10]): 0.057 g; Activity (Mus musculus [11]): 33.37 g; Activity (Mus musculus [12]): 2.26 g; Activity (Mus musculus [13]): 0.31 g; Activity (Mus musculus [14]): Non-toxic; Activity (Mus musculus [15]): Non-toxic; LD50 at 168 h [16]: > 500 mg/kg |
| CC1(C)N2Cc3[nH]c4ccccc4c3C[C@H]2C(=O)N1[C@@H](CCC(N)=O)C(=O)OCc1ccccc1 | 1.696 g | 4.40 | 4.69 | 0.25 | 4.42 | 4.38 | 5.00 |  |
| CC1(C)N2Cc3[nH]c4ccccc4c3C[C@H]2C(=O)N1[C@@H](Cc1ccc(O)cc1)C(=O)OCc1ccccc1 | 1.046 g | 5.08 | 5.35 | 0.49 | 6.92 | 4.74 | 6.16 | Activity (Mus musculus [1]): 0.23 g; Activity (Mus musculus [2]): 0.16 g; Activity (Mus musculus [5]): Non-toxic; Activity (Mus musculus [6]): 0.23 g; Activity (Mus musculus [7]): Non-toxic; Activity (Mus musculus [9]): Non-toxic; Activity (Mus musculus [10]): 0.056 g; Activity (Mus musculus [11]): 35.85 g; Activity (Mus musculus [12]): 2.35 g; Activity (Mus musculus [13]): 0.32 g; Activity (Mus musculus [14]): Non-toxic; Activity (Mus musculus [15]): Non-toxic; LD50 at 168 h [16]: > 500 mg/kg |
| CC1(C)N2Cc3[nH]c4ccccc4c3C[C@H]2C(=O)N1[C@@H](COCc1ccccc1)C(=O)OCc1ccccc1 | 1.793 g | 4.37 | 4.70 | 1.02 | 4.63 | 4.42 | 4.86 |  |
| CC(C)C[C@@H](C(=O)OCc1ccccc1)N1C(=O)[C@@H]2Cc3c([nH]c4ccccc34)CN2C1(C)C | 2.05 g | 4.49 | 4.83 | 0.92 | 4.51 | 4.39 | 5.15 |  |
| CC1(C)N2Cc3[nH]c4ccccc4c3C[C@H]2C(=O)N1[C@@H](CC(N)=O)C(=O)OCc1ccccc1 | 1.604 g | 4.30 | 4.70 | 0.16 | 4.40 | 4.36 | 4.77 |  |
| CC(C)[C@@H](C(=O)OCc1ccccc1)N1C(=O)[C@@H]2Cc3c([nH]c4ccccc34)CN2C1(C)C | 2.003 g | 4.28 | 4.47 | 0.73 | 4.35 | 4.28 | 5.07 |  |
| CC1(C)N2Cc3[nH]c4ccccc4c3C[C@H]2C(=O)N1[C@@H](CCCCNC(=O)OCc1ccccc1)C(=O)OCc1ccccc1 | 1.613 g | 4.51 | 5.34 | 0.87 | 5.08 | 4.48 | 5.37 |  |
| CCC(C)[C@@H](C(=O)OCc1ccccc1)N1C(=O)[C@@H]2Cc3c([nH]c4ccccc34)CN2C1(C)C (stereo partly specified) | 2.846 g | 4.29 | 4.68 | 0.8 | 4.36 | 4.30 | 4.99 |  |
| CC1(C)N2Cc3[nH]c4ccccc4c3C[C@H]2C(=O)N1[C@@H](Cc1ccccc1)C(=O)OCc1ccccc1 | 1.6 g | 4.39 | 4.37 | 1.05 | 4.45 | 4.33 | 4.39 |  |
| CC1(C)N2Cc3[nH]c4ccccc4c3C[C@H]2C(=O)N1[C@@H](CCC(=O)OCc1ccccc1)C(=O)OCc1ccccc1 | 1.578 g | 4.42 | 4.43 | 1.05 | 4.47 | 4.40 | 4.45 |  |
